Assay results: ChEMBL document CHEMBL1121504, “Aporphines. 31. Synthesis and antitumor activity of aporphine nitrogen mustards” (1980)

Assays:
P388 [1] = assay: (§1) Antitumor activity against intraperitoneally implanted P388 lymphocytic leukemia (P388) system at dose 25 mg/kg; type: functional, Mus musculus; settings: route intraperitoneal
Outline: (§2)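 P388 lymphocytic leukemia inoculated intraperitoneally and run under standard NCI screening protocols. Each compound was tested at several graded doses in mg/kg. Activity was read out as T/C for each dose, with confirmatory activity judged by the NCI criteria.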

P388 [2] = assay: Antitumor activity against intraperitoneally implanted P388 lymphocytic leukemia (P388) system at dose 100 mg/kg; type: functional, Mus musculus; settings: route intraperitoneal; outline: as §2
P388 [3] = assay: Antitumor activity against intraperitoneally implanted P388 lymphocytic leukemia (P388) system at dose 50 mg/kg; type: functional, Mus musculus; settings: route intraperitoneal; outline: as §2
P388 [4] = assay: (§3) Antitumor activity against intraperitoneally implanted P388 lymphocytic leukemia (P388) system at dose 12.5 mg/kg; type: functional, Mus musculus; settings: route intraperitoneal; outline: as §2
P388 [5] = assay: as §1; type: functional, Mus musculus; settings: route intraperitoneal; remark: listed apart in the source
Outline: (§4)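 Murine-screen tumor implanted intraperitoneally and treated at the listed mg/kg doses under standard NCI protocols. Activity is read out as T/C, the treated-to-control ratio.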

P388 [6] = assay: Antitumor activity against intraperitoneally implanted P388 lymphocytic leukemia (P388) system at dose 3.13 mg/kg; type: functional, Mus musculus; settings: route intraperitoneal; outline: as §4
P388 [7] = assay: as §3; type: functional, Mus musculus; settings: route intraperitoneal; outline: as §4; remark: listed apart in the source
P388 [8] = assay: Antitumor activity against intraperitoneally implanted P388 lymphocytic leukemia (P388) system at dose 6.25 mg/kg; type: functional, Mus musculus; settings: route intraperitoneal; outline: as §4
P388 [9] = assay: Antitumor activity against intraperitoneally implanted lymphocytic leukemia (P388) system at dose 16 mg/kg; type: functional, Mus musculus; settings: route intraperitoneal; outline: as §4
P388 [10] = assay: Antitumor activity against intraperitoneally implanted lymphocytic leukemia (P388) system at dose 8 mg/kg; type: functional, Mus musculus; settings: route intraperitoneal; outline: as §4
Mus musculus [11] = assay: Antitumor activity against intraperitoneally implanted lymphoid leukemia (LE1210) tumor system at dose 50 mg/kg; type: functional; settings: route intraperitoneal; outline: as §4
[12] = Antitumor activity against intracerebrally implanted ependymoblastoma (EM) tumor system at dose 16 mg/kg; type: functional
Outline: (§5)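 Tumor implanted […] and treated at the listed mg/kg doses under standard NCI protocols. Activity is read out as T/C, the treated-to-control ratio.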

P388 [13] = assay: Antitumor activity against intraperitoneally implanted lymphocytic leukemia (P388) system at dose 4 mg/kg; type: functional, Mus musculus; settings: route intraperitoneal; outline: as §4
Mus musculus [14] = assay: Antitumor activity against intraperitoneally implanted lymphoid leukemia (LE1210) tumor system at dose 12.5 mg/kg; type: functional; settings: route intraperitoneal; outline: as §4
Mus musculus [15] = assay: Antitumor activity against intraperitoneally implanted lymphoid leukemia (LE1210) tumor system at dose 100 mg/kg; type: functional; settings: route intraperitoneal; outline: as §4
[16] = Antitumor activity against intracerebrally implanted ependymoblastoma (EM) tumor system at dose 8 mg/kg; type: functional; outline: as §5
[17] = Antitumor activity against intracerebrally implanted ependymoblastoma (EM) tumor system at dose 4 mg/kg; type: functional; outline: as §5
Mus musculus [18] = assay: Antitumor activity against intraperitoneally implanted lymphoid leukemia (LE1210) tumor system at dose 25 mg/kg; type: functional; settings: route intraperitoneal; outline: as §4
Mus musculus [19] = assay: Antitumor activity against intraperitoneally implanted lymphoid leukemia (LE1210) tumor system at dose 6.25 mg/kg; type: functional; settings: route intraperitoneal; outline: as §4

SMILES: COc1ccc2c(c1O)-c1cccc3c1C(C2)N(CCOCCCl)CC3 (centres undefined)
- T/C (P388 [1]): 107
- T/C (P388 [2]): 104
- T/C (P388 [3]): 101
- T/C (P388 [4]): 99

SMILES: COc1ccc2c(c1O)-c1cc(O)cc3c1C(C2)N(C(=O)CN(CCCl)CCCl)CC3 (centres undefined)
- T/C (P388 [5]): 114
- T/C (P388 [6]): 130
- T/C (P388 [7]): 158
- T/C (P388 [8]): 149

SMILES: COc1cc2c3c(c1)-c1c(ccc(OC)c1OC)CC3N(CCN(CCCl)CCCl)CC2 (centres undefined)
- T/C (P388 [9]): 113
- T/C (P388 [10]): 127
- T/C (Mus musculus [11]): 101
- T/C [12]: 108
- T/C (P388 [13]): 106
- T/C (Mus musculus [14]): 98
- T/C (Mus musculus [15]): 87
- T/C [16]: 104
- T/C [17]: 108
- T/C (Mus musculus [18]): 101
- T/C (Mus musculus [19]): 101
